Source: PubChem BioAssay
SENP8 block-1 – SENP8 (human) protease inhibition; AID 602440; recombinant SENP8, Nedd8 substrate fluorescence; 360,000 compounds, 0.64% hits; inhibition, % at 20 µM; in the data active = inhibition mostly above about 40%, no sharp cut-off; inactive = mostly below about 27%
HSP90 inh – inhibitors of HSP90 luciferase refolding in rabbit reticulocyte lysate | luciferase refolding luminescence, 3 h | inhibition, % at 5.6 µM | 290,000 compounds, 0.91% hits;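 active = inhibition above the screen-wide mean plus 3 SD, computed separately per campaign, cut at about 16% in these data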;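 also: 0% = DMSO wells and 100% = 60 µM geldanamycin wells; inhibitors lower the luminescence because luciferase stays unfolded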
SENP6 inh – inhibitors of human SENP6 protease. Recombinant SENP6 catalytic domain, aminoluciferin luminescence. inhibition, % at 10 µM. 330,000 compounds, 1.8% hits. AID 2599;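 active = inhibition above about 50% at the single tested dose, limit read from the data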;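 also: plate controls were DMSO wells with enzyme for no effect and DMSO wells lacking enzyme for full effect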
Target sequence (Q9GZR1 628-1112 limits assumed): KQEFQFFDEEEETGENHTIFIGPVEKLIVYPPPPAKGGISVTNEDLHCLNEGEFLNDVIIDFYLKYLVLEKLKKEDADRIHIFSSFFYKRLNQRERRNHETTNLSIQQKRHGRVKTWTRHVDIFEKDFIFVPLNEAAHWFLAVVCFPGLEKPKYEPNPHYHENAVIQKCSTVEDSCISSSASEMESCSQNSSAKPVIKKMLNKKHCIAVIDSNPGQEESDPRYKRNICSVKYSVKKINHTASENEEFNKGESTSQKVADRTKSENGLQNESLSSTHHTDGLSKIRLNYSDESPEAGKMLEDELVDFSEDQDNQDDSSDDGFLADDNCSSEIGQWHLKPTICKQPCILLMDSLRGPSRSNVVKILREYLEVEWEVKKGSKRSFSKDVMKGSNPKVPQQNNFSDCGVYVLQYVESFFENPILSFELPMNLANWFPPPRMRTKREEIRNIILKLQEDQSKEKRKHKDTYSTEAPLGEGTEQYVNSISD
SENP8 block-2 – blocks the human protease SENP8 | Q96LD8 | purified SENP8, Z-RLRGG-aminoluciferin cleavage, luminescence | inhibition, % at 10 µM | 330,000 compounds, 1.2% hits; in the data active = inhibition above about 50%
SENP1 FRET inh – blocks the human SENP1 SUMO protease catalytic domain. Q9P0U3. recombinant SENP1 catalytic domain, CyPet-SUMO1-YPet FRET cleavage. inhibition, % at 10 µM. 360,000 compounds, 0.21% hits;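 active = inhibition at least 30% at 10 µM, raw YFP signal under a set limit, fluorescence ratio 0.5 to 1.5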;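 also: 0% = enzyme with DMSO and 100% = no enzyme wells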
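Assay system – human recombinant His6-tagged SENP1 catalytic domain enzyme · Input – SENP1 enzyme, 20 pM final · Buffer or medium – Tris pH 8 buffer plus EDTA, NaCl, BME, BSA, NP40, catalase · Schedule – 50 min reaction at room temperature · Technique – FRET read of cyan and yellow fluorescence · Control set – no-enzyme wells low, DMSO-plus-enzyme wells high control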
SENP7 inh – SENP7 protease inhibition | Q9BQF6 | recombinant SENP7, Z-RLRGG-aminoluciferin luminescence, 40 min | inhibition, % at 5 µM | 330,000 compounds, 1.5% hits | AID 434973;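 active = inhibition above about 50% at the single test dose, limit read from the data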;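 also: plate controls were DMSO with enzyme for no effect and no enzyme buffer wells for full effect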
SENP8 conf – human SENP8 inhibition, confirmed. Recombinant SENP8, Z-RLRGG-aminoluciferin luminescence, 60 min. 6,200 compounds, 40% hits. shares compounds with SENP7 inh. inhibition, % at 12.5 µM;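 active = mean inhibition across replicates above about 50%, limit read from the data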
SENP6 confirm – confirmation of human SENP6 protease inhibitors; recombinant SENP6, Z-RLRGG-aminoluciferin luminescence; shares compounds with SENP7 inh; 6,200 compounds, 58% hits; inhibition, % at 12.5 µM
SENP7 conf – confirmation of human SENP7 protease inhibitors; inhibition, % at 12.5 µM; shares compounds with SENP7 inh; 6,200 compounds, 69% hits; recombinant SENP7, Z-RLRGG-aminoluciferin luminescence, 40 min
Casp3 SENP sel – caspase-3 inhibition (SENP selectivity assay); shares compounds with SENP7 inh; purified caspase-3, Z-DEVD-aminoluciferin luminescence, 60 min; 6,200 compounds, 60% hits; inhibition, % at 12.5 µM;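 active = mean inhibition above about 50%, limit read from the data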;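 also: plate controls were enzyme with DMSO for no effect and wells without caspase-3 for full effect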
Target sequence (P42574 28-227 limits assumed): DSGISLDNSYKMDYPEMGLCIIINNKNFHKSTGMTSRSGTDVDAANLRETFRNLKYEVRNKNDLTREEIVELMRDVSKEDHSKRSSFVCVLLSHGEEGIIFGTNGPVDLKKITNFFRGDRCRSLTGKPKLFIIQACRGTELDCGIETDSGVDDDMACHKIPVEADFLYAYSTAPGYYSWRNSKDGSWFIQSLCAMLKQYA
Luc interf – interferes with luciferase luminescence in SENP counter-screen. shares compounds with SENP7 inh. Pre-incubated SENP8/Z-RLRGG-aminoluciferin, luciferase luminescence interference. inhibition, % at 12.5 µM. 6,200 compounds, 39% hits. AID 488919;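 active = mean inhibition above about 50% when retested at one dose, limit read from the data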;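 also: plate controls were DMSO wells with completed reaction for no effect and substrate without enzyme for full effect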
Starred values were filed as active, the others as inactive. Only some compounds are listed: those with a hit (about 2.9% of all), similar ones and a draw of the others.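 The calls were made as follows, unless noted: active = mean inhibition above about 50% in the one-dose retest (limit read from the data); inactive = the rest.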

What do the screens show for `O=C(c1ccc(F)cc1)C1CCN(C(=S)Nc2ccc(F)cc2)CC1`?
SENP8 block-1: 1.2; HSP90 inh: 1.0; SENP6 inh: -1.9; SENP8 block-2: -1.9; SENP1 FRET inh: 18.5; SENP7 inh: -7.1

How did COc1cc(/C=C/c2ccc3cccc(O)c3n2)ccc1O do in these assays?
SENP8 block-1: -281.8; HSP90 inh: 0.7; SENP6 inh: 80.0*; SENP8 block-2: 59.7*; SENP1 FRET inh: -25.4; SENP7 inh: 51.1*; SENP8 conf: 71.4*; SENP6 confirm: 74.6*; SENP7 conf: 91.9*; Casp3 SENP sel: 42.6; Luc interf: 81.8*

Results for N/C(=N\OC(=O)c1ccc2c(c1)OCO2)c1cccc([N+](=O)[O-])c1 ?
SENP8 block-1: 14.7; HSP90 inh: -5.4; SENP6 inh: 41.9; SENP8 block-2: 14.6; SENP1 FRET inh: 3.0; SENP7 inh: 44.7

Results for O=C(CSc1n[nH]c(=O)[nH]c1=O)Nc1ccc(Br)cc1Br ?
SENP8 block-1: 5.0; SENP6 inh: -9.9; SENP8 block-2: -0.1; SENP1 FRET inh: 0.2; SENP7 inh: 5.5

How did O=C(COc1ccccc1)NCC(=O)N1CCCC(C(F)(F)F)C1 (centres undefined) do in these assays?
SENP8 block-1: 15.9; SENP1 FRET inh: -1.2

Results for Cc1ccc(/C=C/C(=O)c2ccc(C)cc2)cc1 ?
SENP8 block-1: 11.6; HSP90 inh: 0.9; SENP6 inh: 52.1*; SENP8 block-2: -1.7; SENP1 FRET inh: 2.6; SENP7 inh: -11.6; SENP8 conf: 1.6; SENP6 confirm: -8.7; SENP7 conf: -22.9; Casp3 SENP sel: -7.3; Luc interf: 4.4

How did CC1=CC(=O)C2(C)C(C)=C(C)C12C (centres undefined) do in these assays?
SENP8 block-1: 16.3; SENP1 FRET inh: 1.6

What do the screens show for `O=[N+]([O-])c1ccc2c(c1)-c1ccccc1C2=NO`?
SENP8 block-1: 17.9; SENP1 FRET inh: 4.5

What do the screens show for `O=c1c(Cl)c(NCCCO)cnn1-c1nc2ccccc2[nH]1`?
SENP8 block-1: -358.4; HSP90 inh: 3.7; SENP6 inh: 62.0*; SENP8 block-2: 49.6; SENP1 FRET inh: 1.9; SENP7 inh: 69.0*; SENP8 conf: 58.8*; SENP6 confirm: 56.5*; SENP7 conf: 84.9*; Casp3 SENP sel: 89.1*; Luc interf: 36.2

What do the screens show for `O=C(Nc1ccc2ccccc2n1)c1ccccc1Br`?
SENP8 block-1: 0.1; HSP90 inh: 0.9; SENP6 inh: 79.1*; SENP8 block-2: 77.2*; SENP1 FRET inh: -1.9; SENP7 inh: 83.8*; SENP8 conf: 8.8; SENP6 confirm: 80.1*; SENP7 conf: 97.2*; Casp3 SENP sel: 81.5*; Luc interf: 16.7

How did C[C@@H]1CN([C@H](C)CO)C(=O)CCCn2nncc2CO[C@H]1CN(C)Cc1ccc(C(F)(F)F)cc1 do in these assays?
SENP8 block-1: 9.9; SENP1 FRET inh: 1.1

What do the screens show for `Cc1ccc(C(=O)Nc2ccc3ccccc3n2)cc1`?
SENP8 block-1: 10.9; HSP90 inh: 7.0; SENP6 inh: 86.3*; SENP8 block-2: 79.9*; SENP1 FRET inh: 0.6; SENP7 inh: 86.0*; SENP8 conf: 88.4*; SENP6 confirm: 87.5*; SENP7 conf: 96.7*; Casp3 SENP sel: 82.2*; Luc interf: 77.1*

Results for COc1ccc(NC(=O)COc2ccc3c(C)cc(=O)oc3c2)cc1S(=O)(=O)N1CCCCC1 ?
SENP8 block-1: -420.5; SENP6 inh: 9.6; SENP8 block-2: 4.0; SENP1 FRET inh: -4.6; SENP7 inh: 1.3

How did COc1ccc2oc(=O)c(C(=O)Nc3ccccc3C)cc2c1 do in these assays?
SENP8 block-1: -12.3; HSP90 inh: 0.5; SENP6 inh: 64.9*; SENP8 block-2: 46.9; SENP1 FRET inh: -53.4; SENP7 inh: 73.7*; SENP8 conf: 38.4; SENP6 confirm: 36.1; SENP7 conf: 44.6; Casp3 SENP sel: 50.3*; Luc interf: 11.0

What do the screens show for `Cc1cccc(C(=O)Nc2ccc(O)cc2C(=O)O)c1`?
SENP8 block-1: 12.6; HSP90 inh: -1.8; SENP6 inh: 93.4*; SENP8 block-2: 88.2*; SENP1 FRET inh: 3.6; SENP7 inh: 77.4*; SENP8 conf: 88.2*; SENP6 confirm: 90.0*; SENP7 conf: 99.9*; Casp3 SENP sel: 95.3*; Luc interf: 90.6*

How did CCCOc1ccc(C(=O)Nc2cccnc2)cc1 do in these assays?
SENP8 block-1: 0.1; HSP90 inh: 0.3; SENP6 inh: 69.8*; SENP8 block-2: 37.4; SENP1 FRET inh: -0.5; SENP7 inh: 68.8*; SENP8 conf: 53.8*; SENP6 confirm: 51.5*; SENP7 conf: 85.7*; Casp3 SENP sel: 82.7*; Luc interf: 68.6*

Results for COC(=O)c1ccc2nc(-c3ccc(S(C)(=O)=O)cc3)cn2c1 ?
SENP8 block-1: -445.4; HSP90 inh: 0.7; SENP6 inh: -31.7; SENP8 block-2: -14.7; SENP1 FRET inh: -8.8; SENP7 inh: -2.6

What do the screens show for `Cc1cc(C)c(C)c(N=Nc2nc3ccccc3n2C)c1C`?
SENP8 block-1: -219.6; HSP90 inh: 2.9; SENP6 inh: 32.9; SENP8 block-2: 7.8; SENP1 FRET inh: 4.0; SENP7 inh: 6.0

What do the screens show for `COc1cccc(C(=O)Nc2ccc(NC(=O)C3CC3)cn2)c1`?
SENP8 block-1: 22.5; HSP90 inh: 5.0; SENP6 inh: 85.1*; SENP8 block-2: 59.7*; SENP1 FRET inh: 2.1; SENP7 inh: 82.0*; SENP8 conf: 69.4*; SENP6 confirm: 69.3*; SENP7 conf: 89.2*; Casp3 SENP sel: 89.1*; Luc interf: 12.5

How did CCCc1nc(SCC(=O)N2CCCCCC2)c2c(=O)n(C)c(=O)n(C)c2n1 do in these assays?
HSP90 inh: -0.8
